High-throughput results: PubChem BioAssay, The Scripps Research Institute Molecular Screening Center
TAAR1 ag – agonists of human TAAR1; activation, % at 3 µM; CHO RD-HGA16 TAAR1, Fluo-8 calcium fluorescence; vehicle wells 0%, saturating PEA agonist 100%; hit rate 0.99% among 360,000; Q96RJ0;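 active = activation above the mean activation of all test compounds in the run plus 3 SD, cut at about 38% in these data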
Target sequence (Q96RJ0 whole entry, looked up): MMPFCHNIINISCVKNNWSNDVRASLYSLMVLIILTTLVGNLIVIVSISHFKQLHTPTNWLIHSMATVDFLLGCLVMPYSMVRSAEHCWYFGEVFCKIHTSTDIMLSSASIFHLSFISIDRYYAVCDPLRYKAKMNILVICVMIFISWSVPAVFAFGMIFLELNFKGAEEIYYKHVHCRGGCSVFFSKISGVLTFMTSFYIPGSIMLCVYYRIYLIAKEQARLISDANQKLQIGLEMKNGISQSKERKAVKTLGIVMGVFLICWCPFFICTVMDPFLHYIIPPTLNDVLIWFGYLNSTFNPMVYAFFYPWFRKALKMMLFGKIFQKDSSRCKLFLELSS
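Test system: RD-HGA16 (CHO) cells co-expressing Gα16 and hTAAR1; dosing: one-point dosing at 3 µM (nominal); timing: 17-24 h seeding, 75 min 37 °C dye, 30 min RT; signal: kinetic Fluo-8 calcium fluorescence; read-out basis: % activation relative to PEA EC100 response; controls: DMSO and PEA EC100; replicates: n 1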
CHO parental Ca – counter-screen for OX1R antagonists: effect in parental CHO cells; inhibition, % at 5.6 µM; hit rate 0.63% among 330,000; parental CHO-K1, ATP-induced calcium, Fluo-8 fluorescence;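 active = inhibition above that plate's mean sample inhibition plus 3 SD, cut at about 26% in these data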;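 note: 0% = ATP-challenged DMSO wells and 100% = DMSO wells without ATP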
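material = parental CHO cells | also added = ATP as calcium-mobilizing challenge | dosing = single point at 5.6 µM | detection = intracellular calcium via Fluo-8 no-wash fluorescent dye | read-out = % inhibition | benchmarks = low control ATP plus DMSO, high control DMSO only | repeats = one well per compound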
TAAR1 antagonist – human TAAR1 antagonism; inhibition, % at 3 µM; CHO RD-HGA16 TAAR1, Fluo-8 calcium fluorescence, antagonist; Q96RJ0; hit rate 1.5% among 360,000;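 active = inhibition above a per-plate cutoff, the mean inhibition of test compounds on that plate plus 3 SD, cut at about 49% in these data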;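 note: 0% = DMSO plus EC80 beta-PEA response and 100% = DMSO alone without agonist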
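test system = CHO RD-HGA16 cells bearing hTAAR1 | replication = singlicate | controls = DMSO-only wells and EC80 β-PEA-stimulated wells | reagent = EC80 β-phenethylamine stimulus | read-out basis = percent inhibition of PEA-evoked calcium signal, max/basal emission ratio | schedule = seeding 17-24 h prior, 75-min 37 °C, 30-min RT dye loading | signal = kinetic Fluo-8 calcium fluorescence measurement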
OX1R antag-1 – antagonists of human orexin 1 receptor (OX1R). AID 485270. inhibition, % at 6.6 µM. OX1R-expressing cells, FRET antagonist read-out. hit rate 1.8% among 330,000; in the data active = inhibition mostly above about 38%, no sharp cut-off; inactive = mostly below about 40%;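 note: 0% = agonist challenge alone and 100% = reference antagonist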
GPR7 antag – blocks human GPR7 receptor signaling. inhibition, % at 4.4 µM. hit rate 1.1% among 290,000. GPR7-expressing cells, fluorescence antagonist assay. AID 1861. P48145; in the data active = inhibition above about 16%, passing the limit was not always enough;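 note: cells stimulated with the agonist NPW; 0% = agonist with vehicle and 100% = vehicle without agonist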
OX1R antag-2 – human HCRTR1 antagonism | hit rate 0.43% among 330,000 | inhibition, % at 5 µM | CHO/OX1R cells, Fluo-8 calcium fluorescence, orexin A | AID 434989;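 active = inhibition above its plate's threshold, mean inhibition of all tested compounds on the plate plus 3 SD, cut at about 37% in these data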;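 note: 0% = orexin A challenge wells and 100% = SB-334867-A antagonist wells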
The depositor's hits bear a star; . = no result given. The list is not random: actives were taken first. Their share in the collection is about 4.5%.

SMILES	TAAR1 ag	CHO parental Ca	TAAR1 antagonist	OX1R antag-1	GPR7 antag	OX1R antag-2
COc1ccc(C(=O)N2CCC(c3ccccc3)CC2)c(OC)c1OC	7	-15	-27	27	20*	-11
COc1ccc(/C=N/n2c(-c3cccs3)n[nH]c2=S)cc1	2	-4	-2	43	0	-23
CCN(CC)c1ccc(Nc2nc(N3CCOCC3)c3ccccc3n2)cc1	12	5	26	42*	-6	4
COC(=O)c1ccccc1-c1ccc(/C=N/NC(=O)c2cc3ccccc3o2)o1	10	-15	55*	36	1	-22
N#C/C(=C/c1ccc(O)c(O)c1)C(=O)NCc1ccc(Cl)cc1	48*	-3	6	20	0	11
CC(=O)c1ccc(S(=O)(=O)N2CCN(c3ccnc4cc(Cl)ccc34)CC2)cc1	3	.	47	.	.	.
CCNC(=O)c1cc2c(=O)n3cccc(C)c3nc2n(CCc2ccccc2)c1=N	8	-2	6	70	0	-17
Cc1cc(C)n2nc(-c3sccc3-n3c(C)ccc3C)cc2n1	4	-16	-6	76*	-15	33
Cn1cnnc1SCC(=O)Nc1ccc(Cl)c(S(=O)(=O)N2CCOCC2)c1	-1	-6	7	8	-8	-14
CSC(=NC#N)N1CCN(c2ccccn2)CC1	7	-10	1	21	-13	-21
CN(C)S(=O)(=O)c1cccc(CSCc2cccc(S(=O)(=O)N(C)C)c2)c1	5	46*	32	27	25	6
COc1ccc(CN(C)C(C)C(=O)Nc2ccc(S(=O)(=O)N3CCCC3)cc2)c(OC)c1OC (stereo unspecified)	.	6	.	16	-2	-5
CN1CCN(c2ccc(NC(=O)c3cc4ccccc4o3)cc2)CC1	8	-6	2	12	-15	-31
Cc1ccc2[nH]c3c(N4CCN(Cc5ccccc5)CC4)ncnc3c2c1	28	28	30	80*	-14	14
O=c1oc2ccccc2c(O)c1/C=N/c1ncccn1	2	-6	-7	47	.	-6
CCCC(=O)N1CCCC1(C)C(=O)Nc1cccc(OC(C)C)c1 (stereo unspecified)	1	.	-15	.	.	.
COc1ccc2c(c1OC)C(=O)N1c3ccccc3C(=O)N(c3ccccc3F)C21 (stereo unspecified)	18	-28	66*	48	-3	-18
O=C(c1ccncc1)N1CCN(C(=O)c2ccco2)CC1	4	-28	-13	22	-17	-17
Fc1ccc(/C=C2\CCCC3=C2Nc2ncnn2C3c2ccc(F)cc2)cc1 (stereo unspecified)	19	-3	65*	23	4	-9
C=CC[C@H]1CC(C)=C[C@H](CC=C)N1C(=O)c1cc(COc2ccccc2SC)on1	1	44*	53*	40	-14	-18
Cc1c(C=O)c(=O)n(-c2ccccc2)n1-c1ccccc1	-4	4	1	38	20*	-14
O=C(COC(=O)COc1ccccc1)Nc1ncc([N+](=O)[O-])s1	20	2	-7	43*	.	-20
N#Cc1cnc(Nc2ccc(F)cc2)nc1N	0	1	-31	4	-3	-7
CCOc1cc(CNCC(C)C)cc(Cl)c1OCc1ccccc1	16	-24	-18	21	9	-18
Cc1ccc(S(=O)(=O)N2CC3(O)CN(C(=O)OC(C)C)N(C(=O)OC(C)C)CC3(OC(=O)NC3CCCC3)C2)cc1 (stereo unspecified)	6	.	49*	.	.	.
SMILES	TAAR1 ag	CHO parental Ca	TAAR1 antagonist	OX1R antag-1	GPR7 antag	OX1R antag-2
COCCN(C(=O)COC(=O)c1ccccc1NCc1ccco1)c1c(N)n(Cc2ccccc2)c(=O)[nH]c1=O	0	-21	-5	42*	.	-8
CCOC(=O)C1=CCC2C(=O)N(C3CCCCC3)C(=O)C12 (stereo unspecified)	0	.	2	.	.	.
CC1(C(=O)NS(=O)(=O)c2ccccc2)CCN1C(=O)CCc1ccccc1 (stereo unspecified)	1	.	-13	.	.	.
Cc1ccccc1NC(=O)c1nn(C)c(C(=O)Nc2ccccc2C)c1[N+](=O)[O-]	7	-14	3	8	-6	-9
Cc1cc2cc(C(c3nnnn3Cc3ccccc3)N3CCc4ccccc43)c(=O)[nH]c2cc1C (stereo unspecified)	6	-28	0	46*	-5	8
O=C(O)c1cnc(-c2ccccc2)nc1-c1ccccc1	1	-9	13	62*	-5	3
CCn1c(SCC(=O)Nc2ccc(NC(C)=O)cc2)nc2c([nH]c3ccccc32)c1=O	1	-13	-5	12	2	4
COc1ccc(C(=O)c2[nH]c(N)c(C(=O)c3c[nH]c4ccccc34)c2-c2ccc(OC)cc2)cc1	3	.	-14	.	.	.
